Assay results reported in ChEMBL document CHEMBL1158040, “Biological activities and 3D QSAR studies of a series of Delisea pulchra (cf. fimbriata) derived natural products” (J Nat Prod, 2006).
In brackets after ≈: the same amount, converted by molar mass. Activity calls are given as the source filed them. No cut-off for these calls is given here.

Tested on: Lu1
Test: Cytotoxicity against human Lu1 cells
Assay type: functional
Conditions: read-out: ED50 (the source's name)
Molecule `CCCCC1=C(Br)C(OC)(C(Br)Br)OC1=O` (stereo unspecified) has an EC50 greater than 20 µg/mL.

Tested on: Escherichia coli
Test: Antimicrobial activity against Escherichia coli at 10 ug
Assay type: functional, organism-based
Conditions: not given
In short: (§1)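 Direct bioautography: each compound is spotted onto TLC plates and the solvent evaporated. The test organism is then grown directly on the plate. Growth inhibition is scored at the spot as active (+) or very active (++). Where a number is given, it is the radius in mm of the inhibition zone around the spot.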
With `CCC[C@@H](O)C1=C(Br)[C@@](CI)(OC)OC1=O` the Activity was “Active”.
In the case of `CCC[C@@H](OC(C)=O)C1=C(Br)/C(=C\Br)OC1=O` [ACETOXYFIMBROLIDE], the Activity is reported as “inactive”.
With `CCCCC1=C(Br)C(OC)(C(Br)Br)OC1=O` (stereo unspecified) the Activity was “Active”.

Tested on: KB
Test: Cytotoxicity against vinblastine-sensitive human KB cells
Assay type: functional
Conditions: read-out: ED50 (the source's name)
`CCCCC1=C(Br)C(OC)(C(Br)Br)OC1=O` (stereo unspecified) gave an EC50 of 10.5 µg/mL (≈ 24.9 µM).

Tested on: Bacillus subtilis
Test: Antimicrobial activity against Bacillus subtilis at 10 ug
Assay type: functional, organism-based
Conditions: not given
In short: as §1
In the case of `CCC[C@@H](O)C1=C(Br)[C@@](CI)(OC)OC1=O`, the Activity is reported as “Active”.
With `CCC[C@@H](OC(C)=O)C1=C(Br)/C(=C\Br)OC1=O` [ACETOXYFIMBROLIDE] the Activity was “Active”.
In the case of `CCCCC1=C(Br)C(OC)(C(Br)Br)OC1=O` (stereo unspecified), the Activity is reported as “inactive”.

Tested on: LNCaP
Test: Cytotoxicity against human LNCAP cells
Assay type: functional
Conditions: read-out: ED50 (the source's name)
Work on `CCCCC1=C(Br)C(OC)(C(Br)Br)OC1=O` (stereo unspecified) yielded an EC50 of 6.6 µg/mL (≈ 15.7 µM).

Tested on: Micrococcus luteus
Test: Antimicrobial activity against Micrococcus luteus at 10 ug
Assay type: functional, organism-based
Conditions: not given
In short: as §1
In the case of `CCC[C@@H](O)C1=C(Br)[C@@](CI)(OC)OC1=O`, the Activity is reported as “Active”.
In the case of `CCC[C@@H](OC(C)=O)C1=C(Br)/C(=C\Br)OC1=O` [ACETOXYFIMBROLIDE], the Activity is reported as “Active”.
In the case of `CCCCC1=C(Br)C(OC)(C(Br)Br)OC1=O` (stereo unspecified), the Activity is reported as “Active”.

Tested on: Bacillus subtilis
Test: Antimicrobial activity against Bacillus subtilis at 1 ug
Assay type: functional, organism-based
Conditions: not given
In short: as §1
For `CCC[C@@H](O)C1=C(Br)[C@@](CI)(OC)OC1=O`, the Activity was “inactive”.
In the case of `CCC[C@@H](OC(C)=O)C1=C(Br)/C(=C\Br)OC1=O` [ACETOXYFIMBROLIDE], the Activity is reported as “Active”.
With `CCCCC1=C(Br)C(OC)(C(Br)Br)OC1=O` (stereo unspecified) the Activity was “inactive”.

Tested on: Bacillus subtilis
Test: Antimicrobial activity against Bacillus subtilis at 5 ug
Assay type: functional, organism-based
Conditions: not given
In short: as §1
For `CCC[C@@H](O)C1=C(Br)[C@@](CI)(OC)OC1=O`, the Activity was “Active”.
In the case of `CCC[C@@H](OC(C)=O)C1=C(Br)/C(=C\Br)OC1=O` [ACETOXYFIMBROLIDE], the Activity is reported as “Active”.
For `CCCCC1=C(Br)C(OC)(C(Br)Br)OC1=O` (stereo unspecified), the Activity was “inactive”.

Tested on: Micrococcus luteus
Test: Antimicrobial activity against Micrococcus luteus at 0.1 ug
Assay type: functional, organism-based
Conditions: not given
In short: as §1
With `CCC[C@@H](O)C1=C(Br)[C@@](CI)(OC)OC1=O` the Activity was “inactive”.
For `CCC[C@@H](OC(C)=O)C1=C(Br)/C(=C\Br)OC1=O` [ACETOXYFIMBROLIDE], the Activity was “Active”.
In the case of `CCCCC1=C(Br)C(OC)(C(Br)Br)OC1=O` (stereo unspecified), the Activity is reported as “inactive”.

Tested on: Penicillium oxalicum
Test: Antimicrobial activity against Penicillium oxalicum at 0.1 ug
Assay type: functional
Conditions: not given
In short: as §1
With `CCC[C@@H](O)C1=C(Br)[C@@](CI)(OC)OC1=O` the Activity was “inactive”.
In the case of `CCCCC1=C(Br)C(OC)(C(Br)Br)OC1=O` (stereo unspecified), the Activity is reported as “inactive”.

Same assay, conditions: read-out: IZ
For `CCC[C@@H](OC(C)=O)C1=C(Br)/C(=C\Br)OC1=O` [ACETOXYFIMBROLIDE], the zone of inhibition at 0.1 µg/disc was 6 mm.

Target: Human immunodeficiency virus type 1 reverse transcriptase (Human immunodeficiency virus 1) (UniProt Q72547)
Test: Inhibition of HIV1 RT at 200 uM
Conditions: not given
In short: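 HIV-1 reverse transcriptase inhibition was measured in an ELISA-based system.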
For `CCCCC1=C(Br)C(OC)(C(Br)Br)OC1=O` (stereo unspecified), the Activity was “inactive”.

Tested on: Escherichia coli
Test: Antimicrobial activity against Escherichia coli at 1 ug
Assay type: functional, organism-based
Conditions: not given
In short: as §1
In the case of `CCC[C@@H](O)C1=C(Br)[C@@](CI)(OC)OC1=O`, the Activity is reported as “inactive”.
For `CCC[C@@H](OC(C)=O)C1=C(Br)/C(=C\Br)OC1=O` [ACETOXYFIMBROLIDE], the Activity was “inactive”.
With `CCCCC1=C(Br)C(OC)(C(Br)Br)OC1=O` (stereo unspecified) the Activity was “Active”.

Tested on: Penicillium oxalicum
Test: Antimicrobial activity against Penicillium oxalicum at 1 ug
Assay type: functional
Conditions: not given
In short: as §1
For `CCCCC1=C(Br)C(OC)(C(Br)Br)OC1=O` (stereo unspecified), the Activity was “inactive”.

Same assay, conditions: read-out: IZ
`CCC[C@@H](O)C1=C(Br)[C@@](CI)(OC)OC1=O` gave a zone of inhibition at 1 µg/disc of 10 mm.
For `CCC[C@@H](OC(C)=O)C1=C(Br)/C(=C\Br)OC1=O` [ACETOXYFIMBROLIDE], the zone of inhibition at 1 µg/disc was 14 mm.

Tested on: Penicillium oxalicum
Test: Antimicrobial activity against Penicillium oxalicum at 5 ug
Assay type: functional
Conditions: not given
In short: as §1
With `CCCCC1=C(Br)C(OC)(C(Br)Br)OC1=O` (stereo unspecified) the Activity was “inactive”.

Same assay, conditions: read-out: IZ
`CCC[C@@H](O)C1=C(Br)[C@@](CI)(OC)OC1=O` showed a zone of inhibition at 5 µg/disc of 16 mm.
`CCC[C@@H](OC(C)=O)C1=C(Br)/C(=C\Br)OC1=O` [ACETOXYFIMBROLIDE] showed a zone of inhibition at 5 µg/disc of 22 mm.

Tested on: Plasmodium falciparum
Test: Antimalarial activity against chloroquine-sensitive Plasmodium falciparum D6 at 10 ug/ml
Assay type: functional
Conditions: not given
Molecule `CCCCC1=C(Br)C(OC)(C(Br)Br)OC1=O` (stereo unspecified) has an Activity greater than 50%.

Tested on: Escherichia coli
Test: Antimicrobial activity against Escherichia coli at 0.1 ug
Assay type: functional, organism-based
Conditions: not given
In short: as §1
For `CCC[C@@H](O)C1=C(Br)[C@@](CI)(OC)OC1=O`, the Activity was “inactive”.
In the case of `CCC[C@@H](OC(C)=O)C1=C(Br)/C(=C\Br)OC1=O` [ACETOXYFIMBROLIDE], the Activity is reported as “inactive”.
For `CCCCC1=C(Br)C(OC)(C(Br)Br)OC1=O` (stereo unspecified), the Activity was “inactive”.

Tested on: ZR-75-1
Test: Cytotoxicity against human ZR-75-1 cells
Assay type: functional
Conditions: read-out: ED50 (the source's name)
In the case of `CCCCC1=C(Br)C(OC)(C(Br)Br)OC1=O` (stereo unspecified), the EC50 is reported as 6.7 µg/mL (≈ 15.9 µM).

Tested on: KB
Test: Cytotoxicity against human KB cells
Assay type: functional
Conditions: read-out: ED50 (the source's name)
With `CCN(CC)CCCC(C)Nc1ccnc2cc(Cl)ccc12` (stereo unspecified) [CHLOROQUINE] the EC50 was 17.4 µg/mL (≈ 54.4 µM).
Work on `CCCCC1=C(Br)C(OC)(C(Br)Br)OC1=O` (stereo unspecified) yielded an EC50 of 7.6 µg/mL (≈ 18.1 µM).

Tested on: Escherichia coli
Test: Antimicrobial activity against Escherichia coli at 5 ug
Assay type: functional, organism-based
Conditions: not given
In short: as §1
For `CCC[C@@H](O)C1=C(Br)[C@@](CI)(OC)OC1=O`, the Activity was “Active”.
In the case of `CCC[C@@H](OC(C)=O)C1=C(Br)/C(=C\Br)OC1=O` [ACETOXYFIMBROLIDE], the Activity is reported as “inactive”.
With `CCCCC1=C(Br)C(OC)(C(Br)Br)OC1=O` (stereo unspecified) the Activity was “Active”.

Tested on: KB
Test: Cytotoxicity against vinblastine-resistant human KB cells
Assay type: functional
Conditions: read-out: ED50 (the source's name)
In short: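 The vinblastine-resistant KB-V1 line was tested both with and without added vinblastine in the cultured tumour-cell cytotoxicity panel. Results are reported as ED50.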
`CCCCC1=C(Br)C(OC)(C(Br)Br)OC1=O` (stereo unspecified) showed an EC50 of 8 µg/mL (≈ 19 µM).

Tested on: Penicillium oxalicum
Test: Antimicrobial activity against Penicillium oxalicum at 10 ug
Assay type: functional
Conditions: not given
In short: as §1
For `CCCCC1=C(Br)C(OC)(C(Br)Br)OC1=O` (stereo unspecified), the Activity was “inactive”.

Same assay, conditions: read-out: IZ
In the case of `CCC[C@@H](O)C1=C(Br)[C@@](CI)(OC)OC1=O`, the zone of inhibition at 10 µg/disc is reported as 14 mm.
With `CCC[C@@H](OC(C)=O)C1=C(Br)/C(=C\Br)OC1=O` [ACETOXYFIMBROLIDE] the zone of inhibition at 10 µg/disc was 18 mm.

Tested on: Micrococcus luteus
Test: Antimicrobial activity against Micrococcus luteus at 5 ug
Assay type: functional, organism-based
Conditions: not given
In short: as §1
In the case of `CCC[C@@H](O)C1=C(Br)[C@@](CI)(OC)OC1=O`, the Activity is reported as “Active”.
For `CCC[C@@H](OC(C)=O)C1=C(Br)/C(=C\Br)OC1=O` [ACETOXYFIMBROLIDE], the Activity was “Active”.
For `CCCCC1=C(Br)C(OC)(C(Br)Br)OC1=O` (stereo unspecified), the Activity was “Active”.

Tested on: Penicillium oxalicum
Test: Antimicrobial activity against Penicillium oxalicum at 0.01 ug
Assay type: functional
Conditions: not given
In short: as §1
For `CCC[C@@H](OC(C)=O)C1=C(Br)/C(=C\Br)OC1=O` [ACETOXYFIMBROLIDE], the Activity was “inactive”.

Tested on: not listed separately
Test: Inhibition of TK assessed as residual activity at 200 ug/ml
Conditions: not given
In short: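 The enzyme was tyrosine kinase p56lck, with test compounds at 200 μg/mL. The read-out is the remaining enzyme activity.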
With `CCC[C@@H](O)C1=C(Br)/C(=C\Cl)OC1=O` the Activity was 1.6%.
`CCC[C@@H](O)C1=C(Br)/C(=C\I)OC1=O` showed an Activity of 5.8%.
For `CCC[C@@H](O)C1=C(Br)[C@@](CI)(OC)OC1=O`, the Activity was 77.2%.

Tested on: Bacillus subtilis
Test: Antimicrobial activity against Bacillus subtilis at 0.1 ug
Assay type: functional, organism-based
Conditions: not given
In short: as §1
With `CCC[C@@H](O)C1=C(Br)[C@@](CI)(OC)OC1=O` the Activity was “inactive”.
With `CCC[C@@H](OC(C)=O)C1=C(Br)/C(=C\Br)OC1=O` [ACETOXYFIMBROLIDE] the Activity was “inactive”.
In the case of `CCCCC1=C(Br)C(OC)(C(Br)Br)OC1=O` (stereo unspecified), the Activity is reported as “inactive”.

Tested on: Micrococcus luteus
Test: Antimicrobial activity against Micrococcus luteus at 1 ug
Assay type: functional, organism-based
Conditions: not given
In short: as §1
For `CCC[C@@H](O)C1=C(Br)[C@@](CI)(OC)OC1=O`, the Activity was “inactive”.
With `CCC[C@@H](OC(C)=O)C1=C(Br)/C(=C\Br)OC1=O` [ACETOXYFIMBROLIDE] the Activity was “Active”.
In the case of `CCCCC1=C(Br)C(OC)(C(Br)Br)OC1=O` (stereo unspecified), the Activity is reported as “Active”.
